# Source: PubChem BioAssay AID623917 (The Scripps Research Institute Molecular Screening Center, 2012)
# Activity calls are given as the source filed them.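 Rule for the calls: active = E. coli viability under 80% of the solvent control at every tested dose; inactive = viability of 80% or more at every tested dose.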
# System: E. coli V66 viability, colony formation, Hfr cross
# Assay: E. coli V66 viability loss, concentration series, dose response, cytotoxicity control for AddAB inhibitor project, colony formation, Hfr recombination (AID 623917)
# Details: hits give low values
# Summary of the method: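 Material: E. coli V66 recipient cells. Timing: 1 h growth with compound, 1.5 h overall. Benchmarks: DMSO control. Signal: colony counts on non-selective agar plates, CFU/mL.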
row,Structure (SMILES),viability
1,CCn1cc(C(=O)O)c(=O)c2cc(F)c(N3CCN(C(=S)Nc4cccc(C(F)(F)F)c4)CC3)cc21,12%
2,CCn1cc(C(=O)O)c(=O)c2cnc(N3CCNCC3)nc21,90% (inactive)
3,O=C(NCc1cccnc1)c1ccc([N+](=O)[O-])o1,100% (inactive)
4,CCn1cc(C(=O)O)c(=O)c2cnc(N3CCN(C(=S)Nc4cccc(C(F)(F)F)c4)CC3)nc21,100% (inactive)
5,CC1CCc2c(sc(NC(=O)c3ccc([N+](=O)[O-])o3)c2C#N)C1 (stereo not drawn),90% (inactive)
6,O=C(Nc1ncccn1)c1ccc([N+](=O)[O-])o1,100% (inactive)
7,C=CCn1c(Sc2ncc([N+](=O)[O-])s2)n[nH]c1=O,90% (inactive)
8,CCn1cc(C(=O)O)c(=O)c2cnc(N3CCN(C(=S)Nc4ccccc4C(F)(F)F)CC3)nc21,90% (inactive)
